# In ChEMBL document CHEMBL1932971, “Synthesis of uriedo and thiouriedo derivatives of peptide conjugated heterocycles - A new class of promising antimicrobials” (2012):
# Numbered stars: 1 amine (or outer) side, 2 acyl side, 3 side chain; on linkers, the order of the positions; unused ones are H or OH. Peptide text beside a SMILES is read from it. * marks the point of attachment. Piperazinyl(4-(2,3-Cl2Ph)) = Clc1cccc(N2CCN(*)CC2)c1Cl; Thiocarbamoyl(N-4-ClPh) = S=C(Nc1ccc(Cl)cc1)*; Thiocarbamoyl(N-2-FPh) = Fc1ccccc1NC(=S)*; NH(4-Cl-phenyl) = Clc1ccc(N*)cc1; X1 = Fc1ccc2c(C3CCN(*)CC3)noc2c1; NH(2-F-phenyl) = Fc1ccccc1N*; CO = O=C([*:1])[*:2]
# Assays:
# Type in all cases: functional
# Escherichia coli [1] = assay: Antibacterial activity against Escherichia coli at 30 ug/ml after 24 hrs by agar well diffusion method; settings: read-out: DIZ
# Outline: (§1)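 Agar well diffusion. Inocula were grown in nutrient broth at 37 °C for 24 h, then subcultured in nutrient broth at room temperature. Compounds were made as a 1 mg/mL DMSO stock and diluted to 30 µg/mL final. Nutrient agar plates were spread-inoculated and 6 mm wells each got 0.1 mL. Controls were amoxicillin (reference) and DMSO (negative). Incubation was 24 h at 37 °C. Inhibition zone was measured in mm as the mean of three determinations.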
# Xanthomonas oryzae [2] = assay: Antibacterial activity against Xanthomonas oryzae at 30 ug/ml after 24 hrs by agar well diffusion method; settings: read-out: DIZ
# Klebsiella pneumoniae [3] = assay: Antibacterial activity against Klebsiella pneumoniae at 30 ug/ml after 24 hrs by agar well diffusion method; settings: read-out: DIZ; outline: as §1
# Staphylococcus aureus [4] = assay: Antibacterial activity against coagulase-positive Staphylococcus aureus at 30 ug/ml after 24 hrs by agar well diffusion method; settings: read-out: DIZ; outline: as §1
# Escherichia coli [5] = assay: Antibacterial activity against Escherichia coli after 24 hrs by microdilution method
# Xanthomonas oryzae [6] = assay: Antibacterial activity against Xanthomonas oryzae after 24 hrs by microdilution method
# Klebsiella pneumoniae [7] = assay: Antibacterial activity against Klebsiella pneumoniae after 24 hrs by microdilution method
# Staphylococcus aureus [8] = assay: Antibacterial activity against coagulase-positive Staphylococcus aureus after 24 hrs by microdilution method
# Aspergillus niger [9] = assay: Antifungal activity against Aspergillus niger at 30 ug/ml after 72 hrs by agar well diffusion method; settings: read-out: DIZ
# Outline: (§2)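 Fungal well diffusion. Inocula were subcultured in nutrient broth for one day, then spread on solidified medium. Compounds were made as a 1 mg/mL DMSO stock and diluted to 30 µg/mL final. Each 6 mm well got 0.1 mL. Controls were bavistin (reference) and DMSO (negative). Plates stood for 3 days at room temperature. Inhibition zone was measured in mm as the mean of three determinations.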
# Aspergillus flavus [10] = assay: Antifungal activity against Aspergillus flavus at 30 ug/ml after 72 hrs by agar well diffusion method; settings: read-out: DIZ; outline: as §2
# Fusarium oxysporum [11] = assay: Antifungal activity against Fusarium oxysporum at 30 ug/ml after 72 hrs by agar well diffusion method; settings: read-out: DIZ; outline: as §2
# Aspergillus niger [12] = assay: Antifungal activity against Aspergillus niger after 72 hrs by microdilution method
# Aspergillus flavus [13] = assay: Antifungal activity against Aspergillus flavus after 72 hrs by microdilution method
# Fusarium oxysporum [14] = assay: Antifungal activity against Fusarium oxysporum after 72 hrs by microdilution method
SMILES,zone of inhibition at 30 µg/mL (Escherichia coli [1]),zone of inhibition at 30 µg/mL (Xanthomonas oryzae [2]),zone of inhibition at 30 µg/mL (Klebsiella pneumoniae [3]),zone of inhibition at 30 µg/mL (Staphylococcus aureus [4]),MIC (Escherichia coli [5]),MIC (Xanthomonas oryzae [6]),MIC (Klebsiella pneumoniae [7]),MIC (Staphylococcus aureus [8]),zone of inhibition at 30 µg/mL (Aspergillus niger [9]),zone of inhibition at 30 µg/mL (Aspergillus flavus [10]),zone of inhibition at 30 µg/mL (Fusarium oxysporum [11]),MIC (Aspergillus niger [12]),MIC (Aspergillus flavus [13]),MIC (Fusarium oxysporum [14])
O=C(CNC(=O)Nc1ccccc1F)N[C@@H](Cc1ccccc1)C(=O)NCC(=O)N[C@@H](Cc1ccccc1)C(=O)N1CCC[C@H]1C(=O)N1CCC(c2noc3cc(F)ccc23)CC1 ({NH(2-F-phenyl)-CO}-GFGFP-X1),39 mm,40 mm,36 mm,34 mm,5 mg/L,5 mg/L,3.25 mg/L,4.25 mg/L,40 mm,35 mm,39 mm,3.25 mg/L,4.75 mg/L,4.25 mg/L
"O=C(CNC(=O)Nc1ccccc1F)N[C@@H](Cc1ccccc1)C(=O)NCC(=O)N[C@@H](Cc1ccccc1)C(=O)N1CCC[C@H]1C(=O)N1CCN(c2cccc(Cl)c2Cl)CC1 ({NH(2-F-phenyl)-CO}-GFGFP-{Piperazinyl(4-(2,3-Cl2Ph))})",37 mm,38 mm,35 mm,33 mm,5.5 mg/L,5.75 mg/L,4 mg/L,5 mg/L,39 mm,34 mm,34 mm,4 mg/L,5.25 mg/L,5 mg/L
O=C(CNC(=O)Nc1ccccc1F)NCC(=O)N[C@@H](Cc1ccccc1)C(=O)N1CCC[C@H]1C(=O)N1CCC(c2noc3cc(F)ccc23)CC1 ({NH(2-F-phenyl)-CO}-GGFP-X1),31 mm,29 mm,27 mm,25 mm,12 mg/L,9 mg/L,9 mg/L,11 mg/L,34 mm,29 mm,31 mm,9 mg/L,13 mg/L,14 mg/L
"CC[C@H](C)[C@H](NC(=O)CNC(=O)CNC(=O)Nc1ccccc1F)C(=O)N1CCC[C@H]1C(=O)N1CCN(c2cccc(Cl)c2Cl)CC1 ({NH(2-F-phenyl)-CO}-GGIP-{Piperazinyl(4-(2,3-Cl2Ph))})",29 mm,26 mm,23 mm,24 mm,13 mg/L,10 mg/L,10 mg/L,12 mg/L,32 mm,28 mm,30 mm,11 mg/L,14 mg/L,15 mg/L
CC(C)[C@H](NC(=O)CNC(=O)Nc1ccccc1F)C(=O)NCC(=O)N[C@H](C(=O)N1CCC[C@H]1C(=O)N1CCC(c2noc3cc(F)ccc23)CC1)C(C)C ({NH(2-F-phenyl)-CO}-GVGVP-X1),34 mm,35 mm,33 mm,30 mm,7.75 mg/L,6.75 mg/L,5.25 mg/L,6.75 mg/L,36 mm,32 mm,33 mm,5 mg/L,5.75 mg/L,7 mg/L
"CC(C)[C@H](NC(=O)CNC(=O)Nc1ccccc1F)C(=O)NCC(=O)N[C@H](C(=O)N1CCC[C@H]1C(=O)N1CCN(c2cccc(Cl)c2Cl)CC1)C(C)C ({NH(2-F-phenyl)-CO}-GVGVP-{Piperazinyl(4-(2,3-Cl2Ph))})",33 mm,34 mm,32 mm,29 mm,8.25 mg/L,7.25 mg/L,6 mg/L,7.25 mg/L,35 mm,31 mm,32 mm,5.5 mg/L,6.25 mg/L,7.5 mg/L
O=C(CNC(=O)Nc1ccc(Cl)cc1)N[C@@H](Cc1ccccc1)C(=O)NCC(=O)N[C@@H](Cc1ccccc1)C(=O)N1CCC[C@H]1C(=O)N1CCC(c2noc3cc(F)ccc23)CC1 ({NH(4-Cl-phenyl)-CO}-GFGFP-X1),34 mm,35 mm,33 mm,31 mm,6.25 mg/L,6.5 mg/L,4.75 mg/L,6 mg/L,38 mm,31 mm,35 mm,4.75 mg/L,6.25 mg/L,6 mg/L
CC(C)[C@H](NC(=O)CNC(=O)Nc1ccc(Cl)cc1)C(=O)NCC(=O)N[C@H](C(=O)N1CCC[C@H]1C(=O)N1CCC(c2noc3cc(F)ccc23)CC1)C(C)C ({NH(4-Cl-phenyl)-CO}-GVGVP-X1),30 mm,26 mm,29 mm,27 mm,9.25 mg/L,8.5 mg/L,6.75 mg/L,8.75 mg/L,33 mm,29 mm,32 mm,6.5 mg/L,7.5 mg/L,8.5 mg/L
O=C(CNC(=S)Nc1ccccc1F)N[C@@H](Cc1ccccc1)C(=O)NCC(=O)N[C@@H](Cc1ccccc1)C(=O)N1CCC[C@H]1C(=O)N1CCC(c2noc3cc(F)ccc23)CC1 ({Thiocarbamoyl(N-2-FPh)}-GFGFP-X1),41 mm,41 mm,37 mm,36 mm,4.75 mg/L,4.75 mg/L,3 mg/L,4 mg/L,41 mm,36 mm,40 mm,3 mg/L,4.5 mg/L,4 mg/L
O=C(CNC(=S)Nc1ccccc1F)NCC(=O)N[C@@H](Cc1ccccc1)C(=O)N1CCC[C@H]1C(=O)N1CCC(c2noc3cc(F)ccc23)CC1 ({Thiocarbamoyl(N-2-FPh)}-GGFP-X1),32 mm,30 mm,28 mm,26 mm,11.5 mg/L,8.5 mg/L,8.25 mg/L,10.2 mg/L,35 mm,30 mm,32 mm,8.5 mg/L,12.2 mg/L,13.2 mg/L
CC(C)[C@H](NC(=O)CNC(=S)Nc1ccccc1F)C(=O)NCC(=O)N[C@H](C(=O)N1CCC[C@H]1C(=O)N1CCC(c2noc3cc(F)ccc23)CC1)C(C)C ({Thiocarbamoyl(N-2-FPh)}-GVGVP-X1),35 mm,36 mm,35 mm,31 mm,7.25 mg/L,6.25 mg/L,5 mg/L,6.25 mg/L,37 mm,33 mm,35 mm,4.75 mg/L,5.5 mg/L,6.75 mg/L
"O=C(CNC(=S)Nc1ccc(Cl)cc1)NCC(=O)N[C@@H](Cc1ccccc1)C(=O)N1CCC[C@H]1C(=O)N1CCN(c2cccc(Cl)c2Cl)CC1 ({Thiocarbamoyl(N-4-ClPh)}-GGFP-{Piperazinyl(4-(2,3-Cl2Ph))})",29 mm,26 mm,25 mm,23 mm,,,,,32 mm,28 mm,30 mm,,,
CC[C@H](C)[C@H](NC(=O)CNC(=O)CNC(=S)Nc1ccc(Cl)cc1)C(=O)N1CCC[C@H]1C(=O)N1CCC(c2noc3cc(F)ccc23)CC1 ({Thiocarbamoyl(N-4-ClPh)}-GGIP-X1),28 mm,25 mm,21 mm,21 mm,,,,,29 mm,27 mm,29 mm,,,
"CC[C@H](C)[C@H](NC(=O)CNC(=O)CNC(=S)Nc1ccc(Cl)cc1)C(=O)N1CCC[C@H]1C(=O)N1CCN(c2cccc(Cl)c2Cl)CC1 ({Thiocarbamoyl(N-4-ClPh)}-GGIP-{Piperazinyl(4-(2,3-Cl2Ph))})",27 mm,24 mm,20 mm,22 mm,,,,,28 mm,26 mm,28 mm,,,
CC1(C)S[C@@H]2[C@H](NC(=O)[C@H](N)c3ccc(O)cc3)C(=O)N2[C@H]1C(=O)O [AMOXICILLIN],12 mm,9 mm,8 mm,8 mm,24 mg/L,19 mg/L,20 mg/L,23 mg/L,,,,,,
COC(=O)Nc1nc2ccccc2[nH]1 [CARBENDAZIM],,,,,,,,,12 mm,9 mm,10 mm,22 mg/L,26 mg/L,25 mg/L
